CRFBP-R2 agonist – CRF-BP/CRF-R2 complex agonism | HEK293 CRF-R2/CRF-BP, calcium dye fluorescence (FLIPR); percent of saturating CRF peptide response | activation, % at 13.2 µM | hit rate 0.46% among 350,000;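 active = activation of at least 50%, plus an integration ratio under a set limit after plate pattern correction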;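 note: plate controls were neutral control wells without compound for no effect and CRF at EC100 for full effect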
CRFBP-R2 block – blocks CRF-induced signaling of the CRF-BP/CRF-R2 complex; AID 588475; inhibition, % at 11.8 µM; HEK293 CRF-R2/CRF-BP, CRF-induced calcium fluorescence; hit rate 0.59% among 350,000;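 active = inhibition of the ligand-induced calcium signal above about 50% at the single tested concentration, limit read from the data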
NRP1-CendR mod – modulators of CendR peptide binding to human neuropilin-1; AID 602438; FAM-RPARPAR peptide binding to NRP-1, fluorescence polarization; inhibition, % at 25 µM; hit rate 0.85% among 360,000; O14786;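 active = inhibition or corrected inhibition above about 18%, plus a signal ratio from 0.5 to 1.5, limit read from the data, passing the limit was not always enough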
KLK7 zymogen act – proKLK7 (human) activation, primary screen; purified proKLK7, EDANS-DABCYL substrate fluorescence; 100% is mature enzyme control, 0% vehicle; activation, % at 7 µM; P49862; hit rate 0.9% among 370,000;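 active = activation above the mean of all tested compounds plus 3 SD, computed per campaign excluding outliers beyond control limits, cut at about 13% in these data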
Target sequence (P49862 whole entry, looked up): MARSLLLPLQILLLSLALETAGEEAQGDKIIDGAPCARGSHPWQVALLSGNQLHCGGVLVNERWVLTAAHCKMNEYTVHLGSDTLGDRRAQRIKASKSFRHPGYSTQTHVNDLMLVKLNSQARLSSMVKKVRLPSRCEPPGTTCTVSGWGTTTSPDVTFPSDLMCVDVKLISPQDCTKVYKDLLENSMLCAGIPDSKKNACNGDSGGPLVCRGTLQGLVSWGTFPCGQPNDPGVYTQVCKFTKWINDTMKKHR
DDE Tn7 FP inh – disrupts Tn7 cyclic peptide binding to fibrin D-Dimer-E complex | P02675 | FP displacement of FITC-Tn7 peptide from fibrin DD(E); 0% = median of compound wells per plate | inhibition, % at 8.3 µM | hit rate 0.13% among 370,000 | AID 720508;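 active = inhibition above the mean of compounds falling within the control limits plus 3 SD of them, cut at about 14% in these data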;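 note: 0% = plate median of compound wells and 100% = 10 µM Aha-Tn7 peptide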
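System: human fibrin DD(E); quantity: Fibrin-DD(E) at 2 µM final; also added: fluorescent Tn7 probe at 0.1 µM; compound dosing: single nominal test concentration of 8.3 µM per compound; schedule: 10 min preincubation, 3 h with tracer, room temperature; detection: fluorescence polarization of the labelled Tn7 tracer; repeats: one replicate per compound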
Tn6 DDE FP – DD(E)-Tn6 binding inhibition, primary FP screen; P02675; Fibrin DD(E) TRITC-Tn6 fluorescence polarization displacement; inhibition, % at 8.3 µM; hit rate 0.21% among 370,000; AID 720509;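 active = inhibition above a per-campaign cutoff: mean of compounds within control limits plus 3 SD, cut at about 15% in these data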;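 note: 0% = median of all compound wells on the plate and 100% = blocking peptide control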
Starred values were filed as active, the others as inactive; x = no result shown. This is a sample that favours compounds with a hit; in the whole collection about 2.9% have one here.

SMILES | CRFBP-R2 agonist | CRFBP-R2 block | NRP1-CendR mod | KLK7 zymogen act | DDE Tn7 FP inh | Tn6 DDE FP
CN(NC(=O)CN1C(=O)c2ccccc2C1=O)C1=NS(=O)(=O)c2ccccc21 | 3 | 20 | 2 | 0 | 9 | 2
Cc1ccc(S(=O)(=O)CC(=O)NCc2ccccc2)cc1 | 1 | -5 | -6 | 1 | 3 | -1
COC(=O)CSc1nnc(-c2ccc(NS(=O)(=O)c3ccc(Cl)s3)cc2)o1 | x | x | x | 0 | 5 | -8
O=[N+]([O-])c1ccc(Cl)c2c1C1C=CCC1C(c1ccccn1)N2 (stereo not drawn) | -1 | 1 | 28* | 0 | -11 | -8
C=CCN1[C@H](CC(C)C)COc2cc(N3CCCC3)ccc2S1(=O)=O | x | x | x | 0 | 5 | -3
N#Cc1ccc(S(=O)(=O)N2CCN(C(=O)[C@@H]3CCCN3C(=O)c3cccs3)CC2)cc1 | 0 | 79* | -9 | 0 | -4 | -3
CC(=O)Nc1ccc(SC[C@H](Cc2ccccc2)N2CCN(CCc3ccccc3)CCC2=O)cc1 | -1 | -9 | 25* | 1 | 2 | -3
COC(=O)CCCC1=CC2=C(c3ccccc3)C(=O)C(C)(OC(=O)C3CCCC3)C(=O)C2=CN1CCN1CCOCC1 (stereo not drawn) | 1 | 3 | 17 | 0 | -2 | -5
C[C@H]1C(=O)N2[C@@H](C[C@]3(c4c[nH]c5ccccc45)c4ccccc4N(S(=O)(=O)c4ccccc4)[C@H]23)C(=O)N1C | x | x | x | x | -5 | -4
N#CC(C#N)=C1C=C2C=C(N3CCOCC3)CCC2CC1 (stereo not drawn) | 248* | -266 | 123 | 5 | -56 | -3
O=c1cc(-c2ccccc2F)oc2ccccc12 | -2 | 3 | -1 | 0 | 6 | -1
Cc1cc(C(=O)N2CCCC(N3CCN(c4cccc(Cl)c4)CC3)C2)nn1C (stereo not drawn) | 2 | -16 | 30* | -1 | 1 | 3
CCCCOCCCNC(=O)C[C@@H]1C[C@@]2(C(=O)OC)CC(C)(C)CC=C2N(Cc2cccc3ccccc23)C1=O | x | x | 2 | 0 | -3 | 9
CCN(CC)c1ccc2cc(S(=O)(=O)c3ccc(Cl)cc3)c(=O)oc2c1 | 118* | -83 | 143 | -1 | -8 | 11
C[C@H]1[C@@H](NC(=O)C#Cc2ccccc2)CC[C@@]23CCCN2C(=O)CCC[C@@H]13 | x | x | x | x | -7 | 5
COc1ccc2oc(C(=O)NCCC(C)C)c(C)c2c1 | 1 | 79* | 0 | 0 | -1 | 3
O=C(O)c1ccc(N=N/C(=N\Nc2ccc(C(=O)O)cc2)c2ccccc2)cc1 | -5 | 22 | 34* | 0 | 0 | 9
CCOc1ccc(-n2c(SCC(=O)Nc3ccc4c(c3)OCCO4)nnc2-c2ccncc2)cc1 | x | x | x | 0 | 7 | 5
COc1ccc(S(=O)(=O)N2CCN(C)CC2)cn1 | 0 | 3 | 22* | 0 | -8 | 3
CCCCCN1CCCCC(NC(=O)Cc2ccccc2)C1=O (stereo not drawn) | x | x | x | 0 | 5 | -2
CN(C)CCNc1ccc(CO)c2sc3ccc(O)cc3c(=O)c12 | -5 | 26 | -30 | 1 | 3 | 5
O=C1C(Br)=Cc2cccc3cccc1c23 | 13 | -3 | 27* | 4 | 1 | 2
CC(COc1cccc(C#N)c1)CN1CCC(C(O)(c2ccccc2)c2ccccc2)CC1 (stereo not drawn) | x | x | x | 0 | -2 | -2
Cc1ncc([N+](=O)[O-])n1CCOC(=O)NC(NCc1ccccc1Cl)C(Cl)(Cl)Cl (stereo not drawn) | -1 | -17 | 38* | -1 | -2 | -2
CC1=C(C(=O)N(C(C)C)C(C)C)CC(CC(=O)NC2CCCCC2)C(=O)N1Cc1ccccc1 (stereo not drawn) | -3 | 59* | -7 | 0 | 4 | 2
SMILES | CRFBP-R2 agonist | CRFBP-R2 block | NRP1-CendR mod | KLK7 zymogen act | DDE Tn7 FP inh | Tn6 DDE FP
Cc1ccc(C)n1NC(=O)c1ccccc1O | 3 | 80* | -4 | 0 | 1 | -8
COCCn1c(=N)c(C(=O)NCc2ccco2)cc2c(=O)n3cc(C)ccc3nc21 | 11 | 84* | 6 | 9 | 4 | -4
CC(C)(C)OC(=O)C[C@H]1C/C=C\C[C@H](CC(=O)N(CCO)Cc2ccccc2)C(=O)NCCOC1=O | 0 | -7 | 29* | 0 | -4 | 6
O=S1(=O)CC2c3ccccc3CN2CN1Cc1ccc(F)cc1 (stereo not drawn) | x | x | x | -1 | -7 | -4
CCOc1ccc(C(=O)OCC(=O)Nc2cccnc2Cl)cc1OCC | 1 | 103* | 6 | 0 | -2 | -2
COc1ccccc1NS(=O)(=O)c1cccc(C(=O)N/N=C/c2c(CO)cnc(C)c2O)c1 | 16 | -5 | -32 | -6 | -4 | 0
CSc1cccc(CN2CCCC(CNC(=O)c3ccco3)C2)c1 (stereo not drawn) | -1 | -3 | 2 | 0 | 7 | -2
Cc1oc(-c2ccccc2)cc1C(=O)Nc1cccc(C(=O)O)c1 | -1 | 19 | -6 | 0 | 1 | -4
COc1ccc(-c2nnc(SCC(=O)NN=C(C)c3cccc4ccccc34)n2-c2ccccc2)cc1 | x | x | x | 0 | -4 | -3
COC(=O)c1nc2n(n1)C(c1cccc(Cl)c1)C1=C(CC(C)(C)CC1=O)N2 (stereo not drawn) | -1 | -10 | -2 | 19* | -4 | -9
CC(C)(C)N(Cc1cn(CC2CCCCC2)nn1)S(=O)(=O)c1ccccc1Br | x | x | x | 0 | 1 | 5
C[C@H](O)[C@@H]1CN2CCc3c([nH]c4cccc(-c5ccccc5)c34)[C@@H]2C[C@@H]1N(C)C(=O)Nc1ccccc1 | x | x | x | -2 | -6 | -4
COC(=O)[C@]12C[C@H](CC(=O)N3CCN(C(=O)C4CC4)CC3)C(=O)N(Cc3ccc(Cl)cc3Cl)C1=C[C@H](C(C)C)O[C@@H]2C1CC1 | x | x | x | 1 | -5 | 5
Cc1ccc[n+](-c2[nH]c(=O)sc2/C=N/N=C(\[O-])CCn2c3ccccc3c3ccccc32)c1 | 0 | -3 | 14 | 0 | 6 | -4
O=C(O)c1ccccc1NS(=O)(=O)c1ccc(NNC(=S)Nc2ccc(OC(F)F)cc2)c([N+](=O)[O-])c1 | 0 | 3 | 26* | 0 | 3 | -19
NC1=CC(=O)C(=O)c2ccccc21 | 2 | -30 | 29* | 1 | -5 | 14
COC(=O)[C@]12C[C@H](CC(=O)N3CCN(C(=O)C4CC4)CC3)C(=O)N(Cc3cccc4ccccc34)C1=C[C@H](COCc1ccccc1)O[C@@H]2C | x | x | x | 0 | -2 | 1
O=C(COC(=O)/C=C/c1ccc(F)cc1)NC1CCCC1 | 0 | 12 | 4 | 0 | -2 | -1
Cc1ccc(S(=O)(=O)NCC2CN(S(=O)(=O)c3ccc(C)cc3)c3ccccc3C(=O)N2c2ccc(F)cc2)cc1 (stereo not drawn) | x | x | x | x | -9 | 0
O=C(NCc1cccs1)C1CCC(CNS(=O)(=O)c2cccc3cccnc23)CC1 (stereo not drawn) | x | x | x | 0 | 8 | 6
Cc1ccc(C)c(-n2c3nc(=O)[nH]c(=O)c-3cc3cc([N+](=O)[O-])ccc32)c1 | 61* | -130 | -47 | 2 | -1 | 3
O=C(NCCn1cccn1)C1CCC(=O)N(CCc2cccc(F)c2)C1 (stereo not drawn) | 0 | 11 | 47* | 0 | 1 | -3
CCN(CC)C(=O)CC[C@H]1CC[C@]2(CCCN(CC3CC3)C2)O1 | x | x | x | 0 | -4 | -6
COc1ccc(OC)c(S(=O)(=O)N2c3ccccc3CC2C)c1 (stereo not drawn) | -2 | 53* | 11 | 0 | -3 | 4

High-throughput results (PubChem)
